According to ChEMBL document CHEMBL5705901, “Exploiting selective BCL-2 family inhibitors to dissect cell survival dependencies and define improved strategies for cancer therapy” (Sci Transl Med, 2015):
The source made the active and inactive calls. The rule behind the calls is not given here.

Tests used:
[1] = tested on: NCI-H1650; assay: Antitumor activity against human NCI-H1650 cells xenografted in SCID-bg mouse assessed as tumor growth delay at 25 mg/kg, po administered daily for 14 days relative to control; format: functional; details: time 14 day
How it was run: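 NCI-H1650 NSCLC xenografts, ten mice per group. Arms: vehicle; docetaxel iv once at 7.5 mg/kg; oral agent daily for 14 days at 25 mg/kg; and the two combined. TGImax = 100(1 − Tv/Cv) from mean volumes. TGD = 100(T/C − 1) from median times to reach 1 cm3.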

[2] = tested on: MDA-MB-231; assay: Antitumor activity against LC3 positive human MDA-MB-231 cells xenografted in SCID mouse assessed as maximum tumor growth inhibition at 25 mg/kg, po administered daily for 14 days relative to control; format: functional; details: MDA-MB-231, 336 h, time 14 day, read-out: TGI
How it was run: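 MDA-MB-231 LC3 metastatic breast cancer xenograft, 10 mice per group, with a vehicle control. Dosing: oral agent 25 mg/kg daily for 14 days; docetaxel 7.5 mg/kg iv once; combination gives both regimens. Mean tumor volumes tracked. TGImax = 100(1 − Tv/Cv) from mean treated vs control volumes. TGD = 100(T/C − 1) from median times to reach 1 cm3.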

[3] = tested on: NCI-H747; assay: Antitumor activity against human NCI-H747 cells xenografted in po dosed SCID-bg mouse assessed as tumor growth delay relative to control; format: functional
How it was run: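 Tumor volume-based endpoints. TGD = 100(T/C − 1), where T and C are the median times for the treated and control groups to reach 1 cm3. Groups were five mice for NCI-H747 and OVCAR-5 and eight for NCI-H358. Docetaxel was given intravenously and the test agent orally.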

[4] = tested on: NCI-H747; assay: Antitumor activity against human NCI-H747 cells xenografted in po dosed SCID-bg mouse assessed as maximum tumor growth inhibition relative to control; format: functional
[5] = tested on: A549; assay: Antitumor activity against 3 times passaged human A549 cells xenografted in po dosed SCID mouse assessed as tumor growth delay relative to control; format: functional
[6] = tested on: EBC-1; assay: Synergistic antitumor activity against human EBC-1 cells xenografted in po dosed SCID-bg mouse assessed as tumor growth delay in presence of docetaxel relative to control; format: functional
How it was run: (§1)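 Xenografts dosed with oral inhibitor plus intravenous docetaxel. TGImax = 100(1 − Tv/Cv), from mean treated and control tumor volumes; TGD = 100(T/C − 1), from median times to reach 1 cm3. Group size 5 mice (NCI-H747, A549-FP3, EBC-1, OVCAR-5), 8 (NCI-H358), 10 (NCI-H1650).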

[7] = tested on: NCI-H358; assay: Synergistic antitumor activity against human NCI-H358 cells xenografted in po dosed SCID mouse assessed as maximum tumor growth inhibition in presence of docetaxel relative to control; format: functional; how it was run: as §1
[8] = tested on: MOLT-4; assay: Antitumor activity against human MOLT-4 cells xenografted in SCID-bg mouse assessed as tumor regression at 25 mg/kg, po administered twice a day for 14 days; format: functional, organism-based; details: time 14.0 day
How it was run: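 Mice bearing Molt-4 T-ALL xenografts, dosed alongside a vehicle control group. Each point on the growth curve is the mean volume of 10 tumours, with SD.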

[9] = tested on: EBC-1; assay: Antitumor activity against human EBC-1 cells xenografted in po dosed SCID-bg mouse assessed as maximum tumor growth inhibition relative to control; format: functional
[10] = tested on: MOLT-4; assay: Induction of apoptosis in human MOLT-4 cells assessed as caspase-3/7 activation at 1 to 667 nM incubated for 4 hrs; format: functional, cell-based; details: dose 1-667 nM
How it was run: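 Molt-4 cells were incubated with increasing concentrations for 4 h, and caspase-3/7 activation was measured. Values are the mean of triplicate experiments ± SD.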

[11] = Toxicity in Sprague-Dawley rat assessed as inhibition of granulopoiesis by measuring reduction in neutrophil count at 7 mg/kg, po administered daily for 5 days measured on day 6 by microscopic analysis relative to control; format: organism-based; details: in vivo, 144 h, time 6 day
How it was run: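 Male Sprague-Dawley rats, n = 10 per group: docetaxel 5 mg/kg i.v. once, or oral inhibitor daily for 5 days (30, 50 or 7 mg/kg depending on agent), alone or combined with docetaxel, against vehicles. Total neutrophil and platelet counts in blood collected on day 6; Tukey-Kramer test versus vehicle.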

[12] = tested on: HCC1806; assay: Induction of apoptosis in human HCC1806 cells assessed as accumulation of cells with sub-G0-G1 DNA content at 1 uM incubated for 48 hrs in presence of docetaxel by flow cytometric analysis; format: functional, cell-based
[13] = tested on: MDA-MB-453; assay: Induction of apoptosis in human MDA-MB-453 cells assessed as accumulation of cells with sub-G0-G1 DNA content at 1 uM incubated for 48 hrs in presence of docetaxel by flow cytometric analysis; format: functional, cell-based
[14] = tested on: HCC1143; assay: Induction of apoptosis in human HCC1143 cells assessed as accumulation of cells with sub-G0-G1 DNA content at 1 uM incubated for 48 hrs in presence of docetaxel by flow cytometric analysis; format: functional, cell-based
[15] = tested on: MDA-MB-231; assay: Induction of apoptosis in human MDA-MB-231 cells assessed as accumulation of cells with sub-G0-G1 DNA content at 1 uM incubated for 48 hrs in presence of docetaxel by flow cytometric analysis; format: functional, cell-based
[16] = tested on: ZR-75-1; assay: Induction of apoptosis in human ZR-75-1 cells assessed as accumulation of cells with sub-G0-G1 DNA content at 1 uM incubated for 48 hrs in presence of docetaxel by flow cytometric analysis; format: functional, cell-based
[17] = tested on: HCC1428; assay: Induction of apoptosis in human HCC1428 cells assessed as accumulation of cells with sub-G0-G1 DNA content at 1 uM incubated for 48 hrs in presence of docetaxel by flow cytometric analysis; format: functional, cell-based
[18] = tested on: MDA-MB-468; assay: Induction of apoptosis in human MDA-MB-468 cells assessed as accumulation of cells with sub-G0-G1 DNA content at 1 uM incubated for 48 hrs in presence of docetaxel by flow cytometric analysis; format: functional, cell-based
[19] = tested on: NCI-H23; assay: Synergistic antiproliferative activity against human NCI-H23 cells assessed as reduction in cell viability by measuring bliss sum score incubated for 72 hrs in presence of docetaxel by CellTiter-Glo cell vaibility assay; format: functional
[20] = tested on: NCI-H146; assay: Induction of apoptosis in Bcl-xl dependent human NCI-H146 cells assessed as caspase 3/7 activation at 1 to 667 nM incubated for 4 hrs by immunoblot analysis; format: functional, cell-based; details: dose 1-667 nM
How it was run: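 NCI-H146 cells were incubated with increasing concentrations for 4 h, and caspase-3/7 activation was measured. Values are the mean of triplicate experiments ± SD.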

[21] = tested on: HCC38; assay: Synergistic antiproliferative activity against human HCC38 cells assessed as reduction in cell viability by measuring bliss sum score incubated for 72 hrs in presence of docetaxel by CellTiter-Glo cell vaibility assay; format: functional
[22] = tested on: NCI-H1650; assay: Synergistic antiproliferative activity against human NCI-H1650 cells assessed as reduction in cell viability by measuring bliss sum score incubated for 72 hrs in presence of docetaxel by CellTiter-Glo cell vaibility assay; format: functional
[23] = tested on: NCI-H1299; assay: Synergistic antiproliferative activity against human NCI-H1299 cells assessed as reduction in cell viability by measuring bliss sum score incubated for 72 hrs in presence of docetaxel by CellTiter-Glo cell vaibility assay; format: functional
[24] = tested on: NCI-H838; assay: Synergistic antiproliferative activity against human NCI-H838 cells assessed as reduction in cell viability by measuring bliss sum score incubated for 72 hrs in presence of docetaxel by CellTiter-Glo cell vaibility assay; format: functional

Compound: Cc1c(-c2ccc(N3CCc4cccc(C(=O)Nc5nc6ccccc6s5)c4C3)nc2C(=O)O)cnn1CC12CC3CC(CC(C3)C1)C2
- Activity [1]: 33%
- inhibition in vivo at 25 mg/kg [2]: 55%
- Activity [3]: 33%
- TGI [4]: 50%
- Activity [5]: 108%
- Activity [6]: 94%
- TGI [7]: 91%
- Activity [8]: Active
- TGI [9]: 52%
- Activity [10]: Active
- Activity [11]: Non-Toxic

Compound: CC1(C)CCC(c2ccc(Cl)cc2)=C(CN2CCN(c3ccc(C(=O)NS(=O)(=O)c4ccc(N[C@H](CCN5CCOCC5)CSc5ccccc5)c(S(=O)(=O)C(F)(F)F)c4)cc3)CC2)C1 [NAVITOCLAX]
- Activity [12]: Active
- Activity [13]: Active
- Activity [14]: Active
- Activity [15]: Active
- Activity [16]: Active
- Activity [17]: Active
- Activity [18]: Active

Compound: CN(C)CC#Cc1ccc(OCCCc2sc(N3CCc4cccc(C(=O)Nc5nc6ccccc6s5)c4C3)nc2C(=O)O)c(F)c1 [A-1155463]
- Activity_index [19]: 97
- Activity [20]: Active
- Activity_index [21]: 42
- Activity_index [22]: 312
- Activity_index [23]: 302
- Activity_index [24]: 128
